Experiments:
NCI-H522 = assay: Growth inhibition of human NCI-H522 cells assessed as cell growth at 10 uM relative to untreated control; assay type: functional; conditions: read-out: Activity
M14 = assay: Growth inhibition of human M14 cells assessed as cell growth at 1 uM relative to untreated control; assay type: functional; conditions: read-out: Activity
TK-10 = assay: Growth inhibition of human TK10 cells assessed as cell growth at 1 nM relative to untreated control; assay type: functional; conditions: read-out: Activity
MCF7 [1] = assay: Growth inhibition of human MCF7 cells; assay type: functional
OVCAR-5 [2] = assay: Growth inhibition of human OVCAR5 cells assessed as cell growth at 10 uM relative to untreated control; assay type: functional; conditions: read-out: Activity
SK-OV-3 [3] = assay: Growth inhibition of human SKOV3 cells assessed as cell growth at 1 uM relative to untreated control; assay type: functional; conditions: read-out: Activity
HOP-92 = assay: Growth inhibition of human HOP92 cells assessed as cell growth at 1 uM relative to untreated control; assay type: functional; conditions: read-out: Activity
Procedure, shortened: (§1)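 Run externally at the National Cancer Institute as a 59-cell-line panel screen, with concentrations up to 100 μM. Growth was scored relative to control, where negative growth or total cell kill was possible. Data are in the Supporting Information.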

NCI/ADR-RES = assay: Growth inhibition of human NCI/ADR-RES cells assessed as cell growth at 10 uM relative to untreated control; assay type: functional; conditions: read-out: Activity
OVCAR-3 = assay: Growth inhibition of human OVCAR-3 cells assessed as cell growth at 10 nM relative to untreated control; assay type: functional; conditions: read-out: Activity
OVCAR-4 = assay: Growth inhibition of human OVCAR4 cells assessed as cell growth at 10 uM relative to untreated control; assay type: functional; conditions: read-out: Activity
MDA-MB-435 [4] = assay: Growth inhibition of human MDA-MB-435 cells assessed as cell growth at 1 uM relative to untreated control; assay type: functional; conditions: read-out: Activity
EKVX = assay: Growth inhibition of human EKVX cells assessed as cell growth at 100 nM relative to untreated control; assay type: functional; conditions: read-out: Activity; procedure, shortened: as §1
DU-145 = assay: Growth inhibition of human DU145 cells assessed as cell growth at 1 uM relative to untreated control; assay type: functional; conditions: read-out: Activity; procedure, shortened: as §1
SW-620 [5] = assay: Growth inhibition of human SW620 cells assessed as cell growth at 10 nM relative to untreated control; assay type: functional; conditions: read-out: Activity
OVCAR-8 = assay: Growth inhibition of human OVCAR8 cells assessed as cell growth at 1 uM relative to untreated control; assay type: functional; conditions: read-out: Activity
T47D [6] = assay: Growth inhibition of human T47D cells assessed as cell growth at 1 uM relative to untreated control; assay type: functional; conditions: read-out: Activity
HL-60(TB) = assay: Growth inhibition of human HL-60(TB) cells assessed as cell growth at 100 nM relative to untreated control; assay type: functional; conditions: read-out: Activity
IGROV-1 = assay: Growth inhibition of human IGROV1 cells; assay type: functional
SK-OV-3 [7] = assay: Growth inhibition of human SKOV3 cells assessed as cell growth at 1 nM relative to untreated control; assay type: functional; conditions: read-out: Activity
SK-MEL-28 = assay: Growth inhibition of human SK-MEL-28 cells assessed as cell growth at 10 uM relative to untreated control; assay type: functional; conditions: read-out: Activity
NCI-H322M = assay: Growth inhibition of human NCI-H322M cells assessed as cell growth at 100 nM relative to untreated control; assay type: functional; conditions: read-out: Activity
SN12C = assay: Growth inhibition of human SN12C cells assessed as cell growth at 100 nM relative to untreated control; assay type: functional; conditions: read-out: Activity
RXF 393 = assay: Growth inhibition of human RXF393 cells assessed as cell growth at 1 uM relative to untreated control; assay type: functional; conditions: read-out: Activity
MDA-MB-435 [8] = assay: Growth inhibition of human MDA-MB-435 cells assessed as cell growth at 100 nM relative to untreated control; assay type: functional; conditions: read-out: Activity
SK-MEL-2 [9] = assay: Growth inhibition of human SK-MEL-2 cells assessed as cell growth at 10 nM relative to untreated control; assay type: functional; conditions: read-out: Activity
SF-539 [10] = assay: Growth inhibition of human SF539 cells assessed as cell growth at 1 uM relative to untreated control; assay type: functional; conditions: read-out: Activity
UO-31 [11] = assay: Growth inhibition of human UO31 cells assessed as cell growth at 1 uM relative to untreated control; assay type: functional; conditions: read-out: Activity
SK-MEL-2 [12] = assay: Growth inhibition of human SK-MEL-2 cells assessed as cell growth at 100 nM relative to untreated control; assay type: functional; conditions: read-out: Activity
SW-620 [13] = assay: Growth inhibition of human SW620 cells assessed as cell growth at 10 uM relative to untreated control; assay type: functional; conditions: read-out: Activity
SF-539 [14] = assay: Growth inhibition of human SF539 cells assessed as cell growth at 1 nM relative to untreated control; assay type: functional; conditions: read-out: Activity
SK-MEL-2 [15] = assay: Growth inhibition of human SK-MEL-2 cells; assay type: functional
MCF7 [16] = assay: Growth inhibition of human MCF7 cells assessed as cell growth at 1 nM relative to untreated control; assay type: functional; conditions: read-out: Activity
PC-3 = assay: Drug uptake in cytoplasm of human PC3 cells at 5 uM by confocal microscopy; assay type: ADME, cell-based; conditions: pc-3, 5 µM
Procedure, shortened: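 PC-3 cells were plated overnight on fibronectin/[…]-coated slides and treated with 5 μM compound or DMSO for 1-6 h. Cells were PBS-washed, fixed in 4% formaldehyde, and stained with propidium iodide (nuclei) and anti-DNMT3a or anti-DNMT3b antibody. The compound was excited at 725 nm by multiphoton laser and imaged through a 500-550 nm filter by confocal microscopy.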

SF-268 = assay: Growth inhibition of human SF268 cells assessed as cell growth at 1 uM relative to untreated control; assay type: functional; conditions: read-out: Activity
UO-31 [17] = assay: Growth inhibition of human UO31 cells assessed as cell growth at 1 nM relative to untreated control; assay type: functional; conditions: read-out: Activity
SK-OV-3 [18] = assay: Growth inhibition of human SKOV3 cells assessed as cell growth at 10 uM relative to untreated control; assay type: functional; conditions: read-out: Activity
HCC 2998 = assay: Growth inhibition of human HCC2998 cells assessed as cell growth at 1 nM relative to untreated control; assay type: functional; conditions: read-out: Activity; procedure, shortened: as §1
HCT-116 = assay: Growth inhibition of human HCT116 cells assessed as cell growth at 10 uM relative to untreated control; assay type: functional; conditions: read-out: Activity; procedure, shortened: as §1
OVCAR-5 [19] = assay: Growth inhibition of human OVCAR5 cells assessed as cell growth at 1 uM relative to untreated control; assay type: functional; conditions: read-out: Activity
NCI-H226 = assay: Growth inhibition of human NCI-H226 cells; assay type: functional
SK-OV-3 [20] = assay: Growth inhibition of human SKOV3 cells; assay type: functional
UACC-257 = assay: Growth inhibition of human UACC257 cells assessed as cell growth at 1 nM relative to untreated control; assay type: functional; conditions: read-out: Activity
UACC-62 = assay: Growth inhibition of human UACC62 cells assessed as cell growth at 10 nM relative to untreated control; assay type: functional; conditions: read-out: Activity
SNB-75 = assay: Growth inhibition of human SNB75 cells assessed as cell growth at 1 nM relative to untreated control; assay type: functional; conditions: read-out: Activity
T47D [21] = assay: Growth inhibition of human T47D cells assessed as cell growth at 10 nM relative to untreated control; assay type: functional; conditions: read-out: Activity
HCT-15 = assay: Growth inhibition of human HCT15 cells; assay type: functional; procedure, shortened: as §1
[22] = read-out: LC50 (the source's name)

## COc1ccc2c(c1)[nH]c1c(C)c(OS(=O)(=O)c3cccc4c(N(C)C)cccc34)ccc12
NCI-H522
  growth at 10 µM: 37%
M14
  growth at 1 µM: 29%
TK-10
  growth at 0.001 µM: 97%
MCF7 [1]
  GI50: 2.71 µM
  TGI: > 100 µM
MCF7 [1]; [22]
  CC50: > 100 µM
OVCAR-5 [2]
  growth at 10 µM: 33%
SK-OV-3 [3]
  growth at 1 µM: 32%
HOP-92
  growth at 1 µM: 49%
NCI/ADR-RES
  growth at 10 µM: 15%
OVCAR-3
  growth at 0.01 µM: 100%
OVCAR-4
  growth at 10 µM: 30%
MDA-MB-435 [4]
  growth at 1 µM: -5%
EKVX
  growth at 0.1 µM: 91%
DU-145
  growth at 1 µM: 7%
SW-620 [5]
  growth at 0.01 µM: 104%
OVCAR-8
  growth at 1 µM: 44%
T47D [6]
  growth at 1 µM: 15%
HL-60(TB)
  growth at 0.1 µM: 69%
IGROV-1
  GI50: 27.6 µM
  TGI: > 100 µM
IGROV-1; [22]
  CC50: > 100 µM
SK-OV-3 [7]
  growth at 0.001 µM: 103%
SK-MEL-28
  growth at 10 µM: 19%
NCI-H322M
  growth at 0.1 µM: 94%
SN12C
  growth at 0.1 µM: 97%
RXF 393
  growth at 1 µM: -29%
MDA-MB-435 [8]
  growth at 0.1 µM: 83%
SK-MEL-2 [9]
  growth at 0.01 µM: 110%
SF-539 [10]
  growth at 1 µM: -30%
UO-31 [11]
  growth at 1 µM: 54%
SK-MEL-2 [12]
  growth at 0.1 µM: 115%
SW-620 [13]
  growth at 10 µM: 9%
SF-539 [14]
  growth at 0.001 µM: 104%
SK-MEL-2 [15]
  GI50: 10 µM
  TGI: > 100 µM
SK-MEL-2 [15]; [22]
  CC50: > 100 µM
MCF7 [16]
  growth at 0.001 µM: 95%
PC-3
  Drug uptake: Active
SF-268
  growth at 1 µM: 44%
UO-31 [17]
  growth at 0.001 µM: 94%
SK-OV-3 [18]
  growth at 10 µM: 34%
HCC 2998
  growth at 0.001 µM: 99%
HCT-116
  growth at 10 µM: 5%
OVCAR-5 [19]
  growth at 1 µM: 101%
NCI-H226
  GI50: 11.3 µM
  TGI: > 100 µM
NCI-H226; [22]
  CC50: > 100 µM
SK-OV-3 [20]
  GI50: 5.47 µM
  TGI: > 100 µM
SK-OV-3 [20]; [22]
  CC50: > 100 µM
UACC-257
  growth at 0.001 µM: 100%
UACC-62
  growth at 0.01 µM: 83%
SNB-75
  growth at 0.001 µM: 107%
T47D [21]
  growth at 0.01 µM: 53%
HCT-15
  GI50: 4.35 µM
  TGI: > 100 µM
HCT-15; [22]
  CC50: > 100 µM

Reference: ChEMBL document CHEMBL1157638, “Fluorescent epigenetic small molecule induces expression of the tumor suppressor ras-association domain family 1A and inhibits human prostate xenograft” (J Med Chem, 2010)
